# Reference: publication PMC5871537 (Molecular pharmaceutics, 2017)
# Several values for one entry are separate records, joined by “and”; a condition that tells them apart may be missing. Identical values can stand only once.
# Columns and labels:
# Hb A = Hb A (Homo sapiens, UniProt P69905); experiment: Time-dependent Hb adduct formation in normal whole blood; assay type: in vitro ADME; settings: for Hb modification (residual Hb adduct) at 24 h: normal whole blood, 2 mM compound; for remaining activity at 2000 µM: read-out: remaining activity at 24 h
# Procedure, shortened: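 Normal donor whole blood (30% hematocrit) was incubated with 2 mM test compound at 37 °C for 24 h with shaking at 140 rpm. Aliquots taken at 0.5, 1, 2, 4, 6, 8 and 24 h were mixed 1:1 with sodium cyanoborohydride/borohydride mix (50 mM stock) to fix adducts. Samples were stored at −80 °C, then analysed by cation-exchange HPLC as %Hb modified versus time. Peak was found by visual inspection and AUC0–24 by linear trapezoidal rule.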
# [1] = cited from earlier work
# [2] = system: SS cells (homozygous sickle red blood cells); experiment: Antisickling study; assay type: cell-based, human; settings: for inhibition of RBC sickling: hypoxia
# Procedure, shortened: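 SS patient blood suspensions (20% hematocrit) were preincubated in air with 0, 1, 2 or 5 mM test compound (final DMSO <2%) at 37 °C for 1 h. They were then held under hypoxia (4% O2/96% N2) at 37 °C for 2 h. Aliquots were fixed in 2% glutaraldehyde without air exposure and scored microscopically for sickled cells. % inhibition was calculated against untreated control. Three biological replicates.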
# Hb = Hb (Homo sapiens, UniProt P69905); experiment: Incubation of VZHE004 with Hb for 3 days, UPLC-MS analysis; assay type: physicochemical; settings: incubated with Hb for 3 days
# sickle Hb (Hb S) = sickle Hb (Hb S) (Homo sapiens, UniProt P69905); experiment: Hb adduct formation study; assay type: cell-based; settings: SS cells, 20% hematocrit, 2 mM compound, mean ± SD of three experiments
# Procedure, shortened: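 SS cell suspensions (20% hematocrit) were incubated with test compound (final DMSO <2%) in air at 37 °C for 1 h, then under 4% O2/96% N2 at 37 °C for 2 h. Cells were PBS-washed and lysed in hypotonic buffer. Clarified hemolysate was run on weak cation-exchange HPLC, and modified Hb S was taken from elution patterns. Three biological replicates, mean ± SD.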
# [3] = at all three concentrations (1, 2 and 5 mM)
structure (smiles),measurement,setting,value
"O=Cc1ccc(COc2ccccc2)o1 [5-PMFC, 5-(Phenoxymethyl)-2-furan carbaldehyde]",Hb modification (residual Hb adduct) at 24 h,Hb A,~ 7%
same,remaining activity at 2000 µM,Hb A,~29%
"O=Cc1ccc(CO)o1 [5-HMF, 5-hydroxymethyl-2-furfural, reference compound]",Hb modification (residual Hb adduct) at 24 h,Hb A,~ 2% and 1.1%
same,remaining activity at 2000 µM,Hb A,~8%
same,plasma half-life,[1],~ 1 h
"O=Cc1ccc(COc2ccc(Cl)cc2)o1 [5-CMFC, 5-((4-chlorophenoxy)methyl)-2-furan carbaldehyde]",inhibition of RBC sickling,[2]; [3],< 10%
"O=Cc1ccc(COc2ccccc2[N+](=O)[O-])o1 [5-NMFC, 5-((2-nitrophenoxy)methyl)-2-furan carbaldehyde]",inhibition of RBC sickling,[2]; [3],< 10%
same,Hb modification (residual Hb adduct) at 24 h,Hb A,~ 7%
same,remaining activity at 2000 µM,Hb A,~29%
"CC(=O)OCc1ccc(C=O)o1 [VZHE004, (5-Formylfuran-2-yl)methyl Acetate]",stability against hydrolytic cleavage of the ester (UPLC–MS),Hb,intact
"CCCOCc1ccc(C=O)o1 [VZHE015, 5-(Propoxymethyl)-2-furan Carboxadehyde]",modified Hb (%),sickle Hb (Hb S),39.7 ± 8.2%
"COP(=O)(OC)OCc1ccc(C=O)o1 [VZHE014, (5-Formylfuran-2-yl)methyl Dimethyl Phosphate]",modified Hb (%),sickle Hb (Hb S),19.7 ± 6.3%
same,inhibition of RBC sickling,[2]; 5 mM compound,43% and ~ 40%
"CC(C)OCc1ccc(C=O)o1 [VZHE016, 5-(Isopropoxymethyl)-2-furan Carboxadehyde]",modified Hb (%),sickle Hb (Hb S),36.4 ± 9.7%
same,inhibition of RBC sickling,[2]; 5 mM compound,< 10%
"COCc1ccc(C=O)o1 [VZHE005, 5-(Methoxymethyl)-2-furan Carboxadehyde]",modified Hb (%),sickle Hb (Hb S),35.3 ± 11.6%
"CCOCc1ccc(C=O)o1 [VZHE011, 5-(Ethoxymethyl)-2-furan Carboxadehyde]",modified Hb (%),sickle Hb (Hb S),40.4 ± 3.9%
"CC(C)(C)OC(=O)OCc1ccc(C=O)o1 [VZHE006, tert-Butyl((5-formylfuran-2-yl)methyl) Carbonate]",modified Hb (%),sickle Hb (Hb S),50.0 ± 3.0%
same,fold antisickling potency over the other three esters and 5-HMF,[2]; 2 mM compound,roughly 3 fold
same,inhibition of RBC sickling,[2]; 5 mM compound,> 95%
